MrgX1 allo act: allosterically activates human MrgX1 receptor signaling; AID 588675; Q96LB2; B-score at 10 µM; MrgX1-HEK293, Fluo-4 calcium flux, FDSS; stronger effect = higher value; actives 0.63% (n = 310,000);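 active means plate-corrected calcium response at least 3 library SD above typical, normal starting fluorescence, not activating the receptor alone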;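 further: compound read alongside a low EC10 to EC30 dose of BAM8-22 agonist; peak minus trough fluorescence over baseline measured at the second addition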
Target sequence (Q96LB2 whole entry, looked up): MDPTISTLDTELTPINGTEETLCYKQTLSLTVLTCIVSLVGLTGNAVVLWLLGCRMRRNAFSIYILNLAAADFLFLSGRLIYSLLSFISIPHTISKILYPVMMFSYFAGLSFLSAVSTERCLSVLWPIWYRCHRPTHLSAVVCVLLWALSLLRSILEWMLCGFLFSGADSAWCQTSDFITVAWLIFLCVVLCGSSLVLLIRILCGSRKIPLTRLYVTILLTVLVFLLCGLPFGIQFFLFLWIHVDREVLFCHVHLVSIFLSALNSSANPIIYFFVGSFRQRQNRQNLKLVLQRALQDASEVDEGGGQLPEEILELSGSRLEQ
RGS4 inh: inhibitors of human RGS4; P49798; HEK293 M3R/RGS4 inducible, Fluo-4 calcium flux; stronger effect = higher value; triggered by carbachol at its EC20; B-score at 10 µM; actives 0.45% (n = 310,000);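 active means B-score, a plate-corrected calcium signal, over three deviations above library mean, with baseline fluorescence within five deviations of library mean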;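 further: RGS4 expression induced by doxycycline in cells with stable M3 receptor; B-score is computed from the integrated fluorescence ratio over baseline after carbachol; higher B-score means a larger calcium signal and so more RGS4 inhibition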
Target sequence (P49798 whole entry, looked up): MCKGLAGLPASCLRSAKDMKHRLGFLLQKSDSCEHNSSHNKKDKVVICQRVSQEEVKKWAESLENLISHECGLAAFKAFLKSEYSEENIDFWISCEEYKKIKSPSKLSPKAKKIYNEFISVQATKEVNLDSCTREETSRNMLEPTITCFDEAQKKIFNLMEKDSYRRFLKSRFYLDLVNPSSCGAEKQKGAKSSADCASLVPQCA
MrgX1 agonist: human MrgX1 receptor agonism, primary screen; MrgX1-HEK293 cells, Fluo-4 calcium fluorescence, agonist mode; stronger effect = higher value; B-score at 10 µM; actives 0.44% (n = 310,000);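 active means calcium response B-score plate-corrected fluorescence ratio at least 3 library SD, with starting fluorescence B-score inside 5 SD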
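Material – MrgX1-expressing HEK293 cells · Input – 15,000 cells seeded per well · Dosing – compound as first of three additions · Times – overnight seeding, then 1 h dark dye loading · Measured by – kinetic Fluo-4 NW fluorescence of intracellular calcium · Read-out – B-scored fluorescence response ratio · Benchmarks – positive and negative control wells on each plate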
MrgX1 antag: blocks BAM8-22 activation of human MrgX1 receptor; actives 1.3% (n = 310,000); AID 588676; MRGX1-HEK293 calcium flux, Fluo-4, BAM8-22 antagonism; stronger effect = lower value; Q96LB2; B-score at 10 µM;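 active means calcium-response B-score plate-corrected more than 3 library SD below zero, starting fluorescence within 5 deviations, no agonist response on first addition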;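 further: peak minus trough fluorescence over baseline after final BAM8-22 challenge near maximal dose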
RGS4 pot: potentiators or activators of RGS4; B-score at 10 µM; actives 0.92% (n = 310,000); AID 463111; HEK293 M3R/inducible RGS4, carbachol calcium flux Fluo4; stronger effect = lower value;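 active means B-score of the integrated calcium signal more than 4 SD below the library mean, with starting fluorescence not abnormally high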;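 further: negative B-score means reduced calcium response which marks RGS4 activation or potentiation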
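test system = HEK293 cells with stable M3R and inducible RGS4 | schedule = recording 10 s baseline at 1 Hz, 100 s post-agonist | technique = Fluo4-AM (2 µM) calcium-flux fluorescence, kinetic read | measure = Agonist-evoked peak-minus-minimum fluorescence over baseline, integrated ratio, B score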
RGS4 activ val: RGS4 activation, validation assay | shares compounds with RGS4 pot | HEK293 M3R/RGS4 inducible, carbachol calcium flux Fluo4 | inhibition, % at 10 µM | actives 89% (n = 1,100) | AID 602282;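 active means inhibition above 3 SD of the buffer control wells, cut at about 41% in these data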;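 further: signal is the integrated peak-minus-minimum Fluo4 fluorescence over baseline ratio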
RGS4 act ctr: counter-screen for RGS4 activators: effect in non-induced cells. shares compounds with RGS4 pot. HEK293 M3R non-induced RGS4, Fluo4 calcium flux; after carbachol challenge at its EC90. inhibition, % at 10 µM. actives 82% (n = 1,100);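 active means inhibition exceeding 3 SD of buffer-only control wells, cut at about 26% in these data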;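 further: percent drop in integrated peak-minus-baseline over baseline Fluo4 ratio after carbachol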
Large screens that a line does not name were inactive (follow-up assays come after a bar, where shown). Only some compounds are listed: those with a hit (about 3.5% of all), similar ones and a draw of the others.

CC1CCCN(CCCOc2ccc(Br)cc2Cl)C1 (stereo not drawn)	none
COCc1cc(CN(C)C(=O)C2CCC(=O)N(Cc3cccc(OC)c3)C2)[nH]n1 (stereo not drawn)	none
COc1ccc(/C=N/NC(=O)c2nnn(-c3nonc3N)c2-c2cccs2)cc1OC	none
O=C(CCS(=O)(=O)Cc1ccccc1)Nc1nc2c(s1)CCCC2	RGS4 pot -11 | RGS4 activ val inactive | RGS4 act ctr inactive
COc1ccc(N2C(=O)CC(N(CCc3ccccc3)C(=O)c3ccccc3)C2=O)cc1 (stereo not drawn)	RGS4 pot -11 | RGS4 activ val inactive | RGS4 act ctr inactive
COc1cccc(C(=O)NCC2CCN(c3ccc(S(=O)(=O)N4CCOCC4)cc3)CC2)c1	RGS4 pot -8.6 | RGS4 activ val 92 | RGS4 act ctr 58
COc1ccc(CCNC(=O)C(=O)NCC2CCCN2S(=O)(=O)c2cc(C)ccc2C)cc1 (stereo not drawn)	RGS4 pot -9.5 | RGS4 activ val 74 | RGS4 act ctr 26
OC(CN1CCN(C(c2ccccc2)c2ccccc2)CC1)c1ccc(Br)cc1 (stereo not drawn)	RGS4 pot -13 | RGS4 activ val 92 | RGS4 act ctr 79
Cc1nc(-c2noc(-c3ccccc3Cl)n2)c(C(F)(F)F)o1	RGS4 pot -8.6 | RGS4 activ val inactive | RGS4 act ctr inactive
Cc1ccc(C(=O)N2CCN(c3ccc(NC(=O)COc4ccccc4C)cc3)CC2)cc1	RGS4 pot -8.4 | RGS4 activ val 61 | RGS4 act ctr 39
COc1ccc2oc(=N)c(C(=O)Nc3ccc(C)cc3)cc2c1	none
CCc1nc(SCC(=O)c2cccs2)c2oc3ccccc3c2n1	none
COc1ccc(-c2cc(C(=O)N/N=C(\C)c3cccnc3)c3cc(C)ccc3n2)cc1OC	none
COC(=O)c1ccc(C(=O)OC)c(NC(=O)COC(=O)CC2CC3CCC2C3)c1 (stereo not drawn)	RGS4 pot -9.7 | RGS4 activ val 90 | RGS4 act ctr 33
Cc1onc(-c2c(Cl)cccc2Cl)c1C(=O)N1CCOCC1	none
COc1ccccc1N(C(=O)CCl)c1cn(C(C)=O)c2ccccc12	RGS4 pot -8.8 | RGS4 activ val inactive | RGS4 act ctr inactive
COC(=O)CNC(=O)COC(=O)c1ccc(Cl)nc1	none
Cc1ccc(S(=O)(=O)c2ccc(Oc3cccc(C)c3)cc2)cc1	RGS4 pot -8.1 | RGS4 activ val 68 | RGS4 act ctr 30
COC(=O)Cn1c(=O)n(CCc2ccccc2)c(=O)c2c3c(sc21)CCCC3	RGS4 pot -7.8 | RGS4 activ val 92 | RGS4 act ctr 89
Cc1ccccc1Cn1c(C(=O)OC(C)C)cc2c1ccn2C	RGS4 pot -8 | RGS4 activ val 90 | RGS4 act ctr 50
COCCNC(=O)c1c(CS(=O)(=O)c2ccccc2)noc1C(=O)NCc1ccccc1	none
Nc1ccc2c3c(cccc13)C(=O)N(c1ccccc1)C2=O	none (no result: MrgX1 allo act, MrgX1 agonist, MrgX1 antag)
CCOc1ccc(C(=O)n2cc(C(=O)OC)c3ccccc32)cc1	RGS4 pot -8.6 | RGS4 activ val 69 | RGS4 act ctr 84
COc1cc(CN2CCCC(C(=O)N3CCc4ccccc4C3)C2)cc(OC)c1OC (stereo not drawn)	none
CC(C)(C)c1ccccc1OCC(=O)Nc1ccccc1C(=O)NCc1cccnc1	RGS4 pot -11 | RGS4 activ val 88 | RGS4 act ctr 59
CCCCn1c(SCC(N)=O)nc2ccc(N3CCOCC3)cc2c1=O	none
O=C(CN1CCCC1)N1c2ccccc2Sc2ccccc21	RGS4 pot -9.5 | RGS4 activ val 92 | RGS4 act ctr 69
CCOC(=O)c1c(-c2cccs2)csc1NC(C)=O	none
CCCc1cc(C(=O)N2CCN(c3ccc(C(F)(F)F)cn3)CC2)sc1C	RGS4 pot -11 | RGS4 activ val 83 | RGS4 act ctr 56
